Measurements from different studies.
Lines come from different studies, so protocols differ.
Observed: enzyme activity
Mode: inhibitor
NUAK1: NUAK family SNF1-like kinase 1 (NUAK1, Homo sapiens, UniProt O60285)
Rock2: Rho-associated protein kinase 2 (Rock2, Rattus norvegicus, UniProt Q62868)
DYRK1B: Dual specificity tyrosine-phosphorylation-regulated kinase 1B (DYRK1B, Homo sapiens, UniProt Q9Y463)

Structure (SMILES)	target	assay	conditions	remaining activity
Cc1ccc(C(=O)Nc2ccc(CN3CCN(C)CC3)c(C(F)(F)F)c2)cc1C#Cc1cnc2cccnn12	Mitogen-activated protein kinase kinase kinase 15 (MAP3K15, Homo sapiens, UniProt Q6ZN16)		23.5 nM	67%
Cc1nn(CC(F)(F)F)cc1Nc1ncc(C2CC2)c(NCc2ccc(S(N)(=O)=O)cc2)n1	NUAK1	radiometric	1 µM	97%
COc1cccc(CCNc2nc3cc(C(=O)O)ccc3c3cncnc23)c1	Dual specificity tyrosine-phosphorylation-regulated kinase 3 (DYRK3, Homo sapiens, UniProt O43781)	radiometric	1 µM	28%
Cc1cnc(NC2CCOCC2)nc1-n1cnc(C(=O)NC(CN)c2cc(F)cc(Cl)c2)c1 (stereo not drawn)	Rock2	radiometric	1 µM	25%
COc1cccc(Nc2nc3cc(C(=O)O)ccc3c3cnccc23)c1	DYRK1B	radiometric	1 µM	35%
O=C(NCCCNc1nc(Nc2cccc(NC(=O)N3CCCC3)c2)ncc1Br)C1CCC1	Inhibitor of nuclear factor kappa-B kinase subunit epsilon (IKBKE, Homo sapiens, UniProt Q14164)	radiometric	1 µM	-2%
CCCOc1ccc(OC)c(F)c1C(=O)c1ccc(C(=O)N[C@@H]2CNC[C@H]2NC(=O)c2ccc3[nH]ncc3c2)cc1	Rock2		10 µM	-1%
Cc1nn(CC(F)(F)F)cc1Nc1ncc(C2CC2)c(NCCCNC(=O)C2CCC2)n1	NUAK1	radiometric	1 µM	82%
O=C(O)c1ccc2c(c1)nc(NCCc1cccc(Cl)c1)c1ccncc12	DYRK1B	radiometric	1 µM	112%
